These results are taken from ChEMBL document CHEMBL1154067, “Antiviral and cytotoxic activities of aminoarylazo compounds and aryltriazene derivatives” (Bioorg Med Chem, 2009).

Usually CC50 stands for the concentration that lowers cell viability or growth by half. In general, EC50 refers to the midpoint of the concentration-response curve.

The source made the active and inactive calls.

The subject of one data set is MT4. The experiment in a line: Cytotoxicity against human MT4 cells after 96 hrs by MTT assay. It is filed as cell-based. The note with it: mt4, 96 h. A digest of the protocol: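 Exponentially growing mock-infected MT-4 seeded at 1 × 10^5 cells/mL in RPMI-1640 with 10% FCS, penicillin and streptomycin. Incubated with or without serial compound dilutions at 37 °C, 5% CO2. Viability by MTT after 96 h. CC50 = concentration reducing viability 50%.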
For orientation: Formazan colour is commonly taken as a measure of viable cells.

Data set [1] can be described thus: Cytotoxicity against MDBK cells after 48 to 96 hrs by MTT assay. In kind it is cell-based, Bos taurus. The conditions noted are these: cattle, mdbk. A digest of the protocol: (§1)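 Mock-infected cells in maintenance medium, MDBK at 6 × 10^5 and BHK at 1 × 10^6 cells/mL initial density, with or without serial compound dilutions. Run in parallel with antiviral assays. Viability by MTT after 48–96 h at 37 °C, 5% CO2. CC50 = concentration reducing viability 50%.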

For data set [2], the system named is Bovine viral diarrhea virus 1. As to the kind of experiment: Antiviral activity against Bovine viral diarrhea virus infected in MDBK cells assessed as inhibition of virus-induced cytopathicity after 3 to 4 days by MTT assay. The conditions noted are these: Bovine viral diarrhea virus isolates and strains. In kind it is functional, organism-based. Background: Protection from cytopathic effect is a common read-out in antiviral testing.

The test system of the next data set is Yellow fever virus. As to the kind of experiment: Antiviral activity against Yellow fever virus infected in BHK-21 cells assessed as inhibition of virus-induced cytopathicity after 3 to 4 days by MTT assay. In kind it is functional, organism-based.
Data set [3] concerns Mammalian orthoreovirus 1. As to the kind of experiment: Antiviral activity against Reovirus-1 infected in BHK-21 cells assessed as inhibition of virus-induced cytopathicity after 3 to 4 days by MTT assay. In kind it is functional, organism-based. The conditions noted are these: Mammalian orthoreovirus 1, BHK-21. A digest of the protocol:
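BHK-21 cells seeded at 5 × 10^4 cells/well, grown overnight to confluent monolayers at 37 °C in 5% CO2, then infected at m.o.i. 0.01 in serum-free medium. One hour later, MEM Earle's with 1% final inactivated FCS added, with or without serial compound dilutions. Viability read by MTT after 3–4 days at 37 °C. EC50 is the concentration giving 50% protection from cytopathogenicity.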

For the next data set, the system named is Vero. As to the kind of experiment: Cytotoxicity against african green monkey Vero 76 cells by crystal violet staining. It is filed as cell-based. The note with it: chlorocebus sabaeus, vero. A digest of the protocol:
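Mock-infected Vero 76 seeded at 4 × 10^5 cells/mL, run in parallel with plaque assays, with or without serial compound dilutions. Cell number of monolayers determined by crystal violet staining. CC50 = concentration reducing viable cell number 50%.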

The test system of the next data set is Coxsackievirus B2. The experiment in a line: Antiviral activity against Coxsackie virus type B2 virus infected in african green monkey Vero-76 cells after 3 days by plaque reduction assay. It is filed as functional, organism-based. The note with it: Enterovirus B, Vero 76, 72 h. A digest of the protocol:
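Vero 76 cells seeded at 2 × 10^5 cells/well, grown overnight to confluence at 37 °C in 5% CO2, then infected at 50–100 PFU/well. Unadsorbed virus removed. Overlay of DMEM with 1% inactivated FCS and 0.75% methylcellulose, with or without serial compound dilutions. After 3 days at 37 °C, fixed and stained with crystal violet in PBS/50% ethanol; plaques counted. EC50 is the concentration reducing plaque number by 50%.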

Data set [4] relates to Respiratory syncytial virus. As to the kind of experiment: Antiviral activity against Respiratory syncytial virus A2 infected in Vero-76 cells after 5 days by plaque reduction assay. In kind it is functional, organism-based. The conditions noted are these: human respiratory syncytial virus, A2, Vero 76, 120 h. A general note: Plaques are areas of infected cells; plaque reduction assays count them against a control.

Another data set concerns Human alphaherpesvirus 1. As to the kind of experiment: Antiviral activity against HSV1 infected in Vero-76 cells after 3 days by plaque reduction assay. It is filed as functional, organism-based. The conditions noted are these: Human alphaherpesvirus 1, Vero 76, 72 h.
Data set [5] is described as follows: Cytotoxicity against hamster BHK21 cells assessed as reduction in cell viability after 48 to 96 hrs by MTT assay. The note with it: bhk-21. It is filed as cell-based, Mesocricetus auratus, BHK-21. The method, boiled down: as §1
For a further data set, the system named is Poliovirus 1. The experiment in a line: Antiviral activity against Human poliovirus 1 strain Sabin after 2 days by plaque reduction assay. It is filed as functional. The note with it: for EC50: Enterovirus C, 48 h.
Data set [6] has as its system Human immunodeficiency virus 1. The experiment in a line: Antiviral activity against HIV1 infected in human MT4 cells assessed as inhibition of virus-induced cytopathicity after 4 days by MTT assay. In kind it is functional, organism-based.
For data set [7], the system named is Vesicular stomatitis virus. As to the kind of experiment: Antiviral activity against Vesicular stomatitis virus after 2 days by plaque reduction assay. In kind it is functional, organism-based.
For a further data set, the system named is Vaccinia virus. As to the kind of experiment: Antiviral activity against Vaccinia virus after 3 days by plaque reduction assay. In kind it is functional, organism-based. The conditions noted are these: Orthopoxvirus vaccinia.

Take `Fc1ccc(/N=N/c2ccc(NC[C@@H]3CCCN4CCCC[C@H]34)c3c2CCCC3)c(F)c1`: the cytotoxic concentration (CC50) in the data set with MT4 is 51 µM; in data set [1], 11 µM; in the data set with Vero, 15 µM; in data set [5], 9 µM. For the same molecule, the 50% effective concentration (EC50) in [2] was above 11 µM; with Yellow fever virus, above 9 µM; in data set [3], above 9 µM; with Coxsackievirus B2 it was above 15 µM; in data set [4] it was above 15 µM; in the data set with Human alphaherpesvirus 1 it was above 15 µM. Also, the outcome (in the data set on Poliovirus 1; in data set [7]; in the data set with Vaccinia virus) was inactive. For the same molecule, the inhibition result in data set [6] was “inactive”.
On to `CN(/N=N/c1ccccc1)c1ccccc1`, for which the CC50 in the data set with MT4 was 55 µM; in [1] it was above 100 µM; in the data set on Vero it was 50 µM; in [5], above 100 µM. In addition, the concentration for a half-maximal effect (EC50) in [2] was above 100 µM; with Yellow fever virus, above 100 µM; in data set [3] it was above 100 µM; in the data set with Coxsackievirus B2, above 50 µM; in data set [4] it was 20 µM; with Human alphaherpesvirus 1, above 50 µM. The EC50 in the data set on Poliovirus 1 is above 50 µM. Moreover, the inhibition entry in data set [6] is “inactive”. For the same molecule, the result (in data set [7]; with Vaccinia virus) was inactive.
In the case of `Cc1ccc(/N=N/N(CCCN(C)C)c2ccccc2)cc1`, the CC50 with MT4 was 18 µM; in data set [1], above 100 µM; with Vero, 100 µM; in data set [5] it was above 100 µM. Further, the EC50 (in [2]; in the data set on Yellow fever virus; in data set [3]; with Coxsackievirus B2; in data set [4]; with Human alphaherpesvirus 1) was above 100 µM in each case. The 50% effective concentration (EC50) in the data set on Poliovirus 1 is above 100 µM. In addition, in [6], the inhibition result was “inactive”. Moreover, the result (in data set [7]; with Vaccinia virus) was inactive.
Consider `Cc1ccc(/N=N/N(C)c2ccccc2)cc1`, for which the CC50 is 45 µM in the data set on MT4, above 100 µM in [1], 58 µM in the data set with Vero and above 100 µM in [5]. The EC50 in data set [2] is above 100 µM; in the data set with Yellow fever virus, above 100 µM; in data set [3], above 100 µM; with Coxsackievirus B2 it was above 58 µM; in data set [4], above 58 µM; with Human alphaherpesvirus 1 it was above 58 µM. This molecule returned an EC50 in the data set with Poliovirus 1 above 58 µM. In data set [6], the inhibition entry is “inactive”. For the same molecule, the outcome (in data set [7]; in the data set on Vaccinia virus) was inactive.
As for `Cc1c(/N=N/c2ccccc2)ccc(NC[C@@H]2CCCN3CCCC[C@H]23)c1C`, the CC50 in the data set on MT4 stood at 31 µM; in data set [1], 48 µM; in the data set on Vero it was 60 µM; in data set [5], 47 µM. Also, the EC50 in [2] was 2.5 µM; in the data set with Yellow fever virus, 9 µM; in [3], above 47 µM; in the data set with Coxsackievirus B2, above 60 µM; in data set [4], above 60 µM; with Human alphaherpesvirus 1, above 60 µM. The outcome (in the data set on Poliovirus 1; in data set [7]; with Vaccinia virus) was inactive. In [6], the inhibition entry is “inactive”.
Turning to `Cc1c(/N=N/c2cccc(C(F)(F)F)c2)ccc(NC[C@@H]2CCCN3CCCC[C@H]23)c1C`, the CC50 with MT4 was 77 µM; in [1], 52 µM; in the data set on Vero it was 80 µM; in data set [5] it was at least 100 µM. Further, the EC50 is 7 µM in [2]; above 100 µM in the data set with Yellow fever virus; above 100 µM in data set [3]; above 80 µM in the data set with Coxsackievirus B2; above 80 µM in [4]; above 80 µM in the data set on Human alphaherpesvirus 1. Besides, the outcome (in the data set with Poliovirus 1; in data set [7]; in the data set with Vaccinia virus) was inactive. In [6], the inhibition entry is “inactive”.
For `CN(C)CCCN(/N=N/c1cc(F)ccc1F)c1cccc(C(F)(F)F)c1`, the CC50 in the data set on MT4 was 16 µM; in [1], above 100 µM; in the data set with Vero it was 30 µM; in data set [5] it was 54 µM. The EC50 in data set [2] was 90 µM; with Yellow fever virus, above 54 µM; in data set [3], above 54 µM; in the data set on Coxsackievirus B2, above 30 µM; in data set [4] it was above 30 µM; in the data set on Human alphaherpesvirus 1, above 30 µM. This molecule also yielded an EC50 with Poliovirus 1 above 30 µM. The inhibition entry in [6] was “inactive”. For the same molecule, the outcome (in [7]; in the data set on Vaccinia virus) was inactive.
As to `CN(C)CCCNc1ccc(/N=N/c2cccc([N+](=O)[O-])c2)cc1`, the CC50 was found to be 14 µM in the data set with MT4, 33 µM in [1], 25 µM with Vero and 20 µM in data set [5]. In addition, the EC50 in data set [2] was 16 µM; in the data set with Yellow fever virus, 7 µM; in data set [3], above 20 µM; in the data set on Coxsackievirus B2, 11 µM; in [4], above 25 µM; with Human alphaherpesvirus 1 it was 6 µM. For the same molecule, the result (in the data set with Poliovirus 1; in data set [7]; with Vaccinia virus) was inactive. Also, the inhibition entry in data set [6] is “inactive”.
Consider `CN(C)CCCN(/N=N/c1cccc([N+](=O)[O-])c1)c1ccccc1`, for which the CC50 with MT4 came to 14 µM; in data set [1], 37 µM; in the data set on Vero, 40 µM; in data set [5], 54 µM. In addition, the EC50 in data set [2] was above 37 µM; in the data set with Yellow fever virus, 24 µM; in data set [3] it was above 54 µM; in the data set with Coxsackievirus B2, above 40 µM; in data set [4], above 40 µM; in the data set with Human alphaherpesvirus 1 it was 30 µM. In the data set on Poliovirus 1, this molecule came in with an EC50 above 40 µM. In addition, the inhibition result in data set [6] was “inactive”. Moreover, the outcome (in [7]; in the data set on Vaccinia virus) was inactive.
As for `O=[N+]([O-])c1cccc(/N=N/Nc2cccc([N+](=O)[O-])c2)c1`, the CC50 (with MT4; in data set [1]; with Vero; in [5]) was above 100 µM each time. Besides, the EC50 (in data set [2]; in the data set with Yellow fever virus; in data set [3]; in the data set on Coxsackievirus B2; in data set [4]; with Human alphaherpesvirus 1) was above 100 µM each time. In the data set with Poliovirus 1, this molecule returned an EC50 above 100 µM. Also, the inhibition result in data set [6] is “inactive”. In addition, the result (in data set [7]; in the data set on Vaccinia virus) was inactive.
On to `CN(C)CCCNc1ccc(/N=N/c2cc(F)ccc2F)cc1`, for which the 50% cytotoxic concentration (CC50) in the data set with MT4 stood at 16 µM; in data set [1], 59 µM; in the data set with Vero, 30 µM; in data set [5], 33 µM. Besides, the EC50 in data set [2] is 9 µM; with Yellow fever virus, 12 µM; in data set [3], above 33 µM; with Coxsackievirus B2, above 30 µM; in [4] it was above 30 µM; in the data set with Human alphaherpesvirus 1, 12 µM. Besides, the result (in the data set with Poliovirus 1; in [7]; in the data set on Vaccinia virus) was inactive. In addition, the inhibition result in data set [6] was “inactive”.
Consider `CN(/N=N/c1cccc([N+](=O)[O-])c1)c1ccccc1`, for which the CC50 was above 100 µM in the data set with MT4, 82 µM in [1], above 100 µM with Vero and above 100 µM in data set [5]. The EC50 was above 82 µM in data set [2]; above 100 µM in the data set on Yellow fever virus; 33 µM in data set [3]; above 100 µM in the data set with Coxsackievirus B2; 15 µM in data set [4]; above 100 µM in the data set with Human alphaherpesvirus 1. The half-maximal effective concentration (EC50) with Poliovirus 1 amounted to 29 µM. In addition, the inhibition entry in data set [6] is “inactive”. Further, the result (in data set [7]; in the data set on Vaccinia virus) was inactive.
